# System: Fibroblast
# Assay: Multiplex assay against human fibroblast
# Type: toxicity, cell-based
# Outline: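 Live cells carried four stains from seeding: Hoechst33342, BioTracker Green Microtubule Cytoskeleton Dye, MitoTracker Red and Annexin V Alexa Fluor 680. They were imaged on a CQ1 microscope at 37°C and 5% CO2 after compound addition. Using CellPathfinder machine-learning gating, cells were split into Hoechst high-intensity objects or normal cells, normal cells into healthy, pyknosed or fragmented nuclei, and pyknosed cells into mitotic or apoptotic; tubulin, mitochondrial-mass and membrane-permeability phenotypes are per cents of healthy-nucleus cells.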
# [1] = 12 h, 1 µM, compound concentration 1 uM, replicate 1
# [2] = 12 h, 1 µM, compound concentration 1 uM, replicate 2
# [3] = 12 h, 10 µM, compound concentration 10 uM, replicate 1
# [4] = 12 h, 10 µM, compound concentration 10 uM, replicate 2
# [5] = 24 h, 1 µM, compound concentration 1 uM, replicate 1
# [6] = 24 h, 1 µM, compound concentration 1 uM, replicate 2
# [7] = 24 h, 10 µM, compound concentration 10 uM, replicate 1
# [8] = 24 h, 10 µM, compound concentration 10 uM, replicate 2
# [9] = 48 h, 1 µM, compound concentration 1 uM, replicate 1
# [10] = 48 h, 1 µM, compound concentration 1 uM, replicate 2
# [11] = 48 h, 10 µM, compound concentration 10 uM, replicate 1
# [12] = 48 h, 10 µM, compound concentration 10 uM, replicate 2
compound,measurement,setting,value
Cc1onc(-c2ccccc2Cl)c1C(=O)N(C)c1ccc(Cl)cc1,Population Apoptotic (%),[1],60%
same,Population Fragmented Nuclei (%),[1],17%
same,Population Healthy Nuclei (%),[1],68%
same,Population Hoechst High Intensity Objects (%),[1],7%
same,Population Membrane Permeable-Phenotype (%),[1],0%
same,Population Mitochondria Different-Phenotype (%),[1],7%
same,Population Mitotic Cells (%),[1],39%
same,Population Normal (%),[1],92%
same,Population Pyknosed Nuclei (%),[1],13%
same,Population Tubulin-Different-Phenotype (%),[1],23%
same,Total Cell Count,[1],178
same,Population Apoptotic (%),[2],35%
same,Population Fragmented Nuclei (%),[2],22%
same,Population Healthy Nuclei (%),[2],50%
same,Population Hoechst High Intensity Objects (%),[2],9%
same,Population Membrane Permeable-Phenotype (%),[2],6%
same,Population Mitochondria Different-Phenotype (%),[2],8%
same,Population Mitotic Cells (%),[2],65%
same,Population Normal (%),[2],90%
same,Population Pyknosed Nuclei (%),[2],27%
same,Population Tubulin-Different-Phenotype (%),[2],63%
same,Total Cell Count,[2],161
same,Population Apoptotic (%),[3],36%
same,Population Fragmented Nuclei (%),[3],16%
same,Population Healthy Nuclei (%),[3],70%
same,Population Hoechst High Intensity Objects (%),[3],2%
same,Population Membrane Permeable-Phenotype (%),[3],2%
same,Population Mitochondria Different-Phenotype (%),[3],6%
same,Population Mitotic Cells (%),[3],63%
same,Population Normal (%),[3],97%
same,Population Pyknosed Nuclei (%),[3],13%
same,Population Tubulin-Different-Phenotype (%),[3],29%
same,Total Cell Count,[3],144
same,Population Apoptotic (%),[4],37%
same,Population Fragmented Nuclei (%),[4],24%
same,Population Healthy Nuclei (%),[4],48%
same,Population Hoechst High Intensity Objects (%),[4],3%
same,Population Membrane Permeable-Phenotype (%),[4],5%
same,Population Mitochondria Different-Phenotype (%),[4],11%
same,Population Mitotic Cells (%),[4],62%
same,Population Normal (%),[4],96%
same,Population Pyknosed Nuclei (%),[4],27%
same,Population Tubulin-Different-Phenotype (%),[4],64%
same,Total Cell Count,[4],151
same,Population Apoptotic (%),[5],44%
same,Population Fragmented Nuclei (%),[5],18%
same,Population Healthy Nuclei (%),[5],65%
same,Population Hoechst High Intensity Objects (%),[5],7%
same,Population Membrane Permeable-Phenotype (%),[5],0%
same,Population Mitochondria Different-Phenotype (%),[5],1%
same,Population Mitotic Cells (%),[5],55%
same,Population Normal (%),[5],92%
same,Population Pyknosed Nuclei (%),[5],16%
same,Population Tubulin-Different-Phenotype (%),[5],16%
same,Total Cell Count,[5],178
same,Population Apoptotic (%),[6],39%
same,Population Fragmented Nuclei (%),[6],22%
same,Population Healthy Nuclei (%),[6],54%
same,Population Hoechst High Intensity Objects (%),[6],12%
same,Population Membrane Permeable-Phenotype (%),[6],8%
same,Population Mitochondria Different-Phenotype (%),[6],4%
same,Population Mitotic Cells (%),[6],60%
same,Population Normal (%),[6],87%
same,Population Pyknosed Nuclei (%),[6],23%
same,Population Tubulin-Different-Phenotype (%),[6],56%
same,Total Cell Count,[6],182
same,Population Apoptotic (%),[7],20%
same,Population Fragmented Nuclei (%),[7],16%
same,Population Healthy Nuclei (%),[7],76%
same,Population Hoechst High Intensity Objects (%),[7],2%
same,Population Membrane Permeable-Phenotype (%),[7],1%
same,Population Mitochondria Different-Phenotype (%),[7],4%
same,Population Mitotic Cells (%),[7],80%
same,Population Normal (%),[7],97%
same,Population Pyknosed Nuclei (%),[7],7%
same,Population Tubulin-Different-Phenotype (%),[7],32%
same,Total Cell Count,[7],134
same,Population Apoptotic (%),[8],54%
same,Population Fragmented Nuclei (%),[8],21%
same,Population Healthy Nuclei (%),[8],55%
same,Population Hoechst High Intensity Objects (%),[8],4%
same,Population Membrane Permeable-Phenotype (%),[8],6%
same,Population Mitochondria Different-Phenotype (%),[8],6%
same,Population Mitotic Cells (%),[8],45%
same,Population Normal (%),[8],95%
same,Population Pyknosed Nuclei (%),[8],23%
same,Population Tubulin-Different-Phenotype (%),[8],59%
same,Total Cell Count,[8],149
same,Population Apoptotic (%),[9],76%
same,Population Fragmented Nuclei (%),[9],26%
same,Population Healthy Nuclei (%),[9],62%
same,Population Hoechst High Intensity Objects (%),[9],9%
same,Population Membrane Permeable-Phenotype (%),[9],0%
same,Population Mitochondria Different-Phenotype (%),[9],1%
same,Population Mitotic Cells (%),[9],23%
same,Population Normal (%),[9],90%
same,Population Pyknosed Nuclei (%),[9],10%
same,Population Tubulin-Different-Phenotype (%),[9],22%
same,Total Cell Count,[9],185
same,Population Apoptotic (%),[10],48%
same,Population Fragmented Nuclei (%),[10],28%
same,Population Healthy Nuclei (%),[10],54%
same,Population Hoechst High Intensity Objects (%),[10],11%
same,Population Membrane Permeable-Phenotype (%),[10],10%
same,Population Mitochondria Different-Phenotype (%),[10],6%
same,Population Mitotic Cells (%),[10],51%
same,Population Normal (%),[10],88%
same,Population Pyknosed Nuclei (%),[10],17%
same,Population Tubulin-Different-Phenotype (%),[10],51%
same,Total Cell Count,[10],188
same,Population Apoptotic (%),[11],44%
same,Population Fragmented Nuclei (%),[11],25%
same,Population Healthy Nuclei (%),[11],68%
same,Population Hoechst High Intensity Objects (%),[11],4%
same,Population Membrane Permeable-Phenotype (%),[11],0%
same,Population Mitochondria Different-Phenotype (%),[11],3%
same,Population Mitotic Cells (%),[11],55%
same,Population Normal (%),[11],95%
same,Population Pyknosed Nuclei (%),[11],6%
same,Population Tubulin-Different-Phenotype (%),[11],34%
same,Total Cell Count,[11],141
same,Population Apoptotic (%),[12],65%
same,Population Fragmented Nuclei (%),[12],31%
same,Population Healthy Nuclei (%),[12],55%
same,Population Hoechst High Intensity Objects (%),[12],1%
same,Population Membrane Permeable-Phenotype (%),[12],8%
same,Population Mitochondria Different-Phenotype (%),[12],6%
same,Population Mitotic Cells (%),[12],35%
same,Population Normal (%),[12],98%
same,Population Pyknosed Nuclei (%),[12],12%
same,Population Tubulin-Different-Phenotype (%),[12],53%
same,Total Cell Count,[12],166
